# Measured values published in ChEMBL document CHEMBL4145675, “2-Phenylquinoline S. aureus NorA Efflux Pump Inhibitors: Evaluation of the Importance of Methoxy Group Introduction” (J Med Chem, 2018).
# How the values were obtained:
# [1] = molecular target: T1, Quinolone resistance protein NorA (Staphylococcus aureus) (UniProt P0A0J7); assay: Inhibition of NorA in Staphylococcus aureus SA-K2378 assessed as synergistic potentiation of ciprofloxacin-induced antimicrobial activity at 0.78 ug/ml by microdilution method based Checkerboard assay
# T1 sequence (whole entry): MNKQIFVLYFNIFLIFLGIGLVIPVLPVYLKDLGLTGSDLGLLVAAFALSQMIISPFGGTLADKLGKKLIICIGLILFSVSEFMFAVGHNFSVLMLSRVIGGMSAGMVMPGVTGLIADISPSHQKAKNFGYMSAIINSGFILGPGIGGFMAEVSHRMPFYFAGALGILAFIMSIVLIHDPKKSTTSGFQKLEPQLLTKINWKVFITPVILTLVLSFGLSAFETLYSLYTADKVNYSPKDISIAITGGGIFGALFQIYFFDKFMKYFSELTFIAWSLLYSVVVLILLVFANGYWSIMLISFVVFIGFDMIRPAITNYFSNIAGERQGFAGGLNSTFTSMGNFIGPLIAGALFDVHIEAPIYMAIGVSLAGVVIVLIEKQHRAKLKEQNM
# [2] = molecular target: T2, Multidrug export protein MepA (Staphylococcus aureus (strain NCTC 8325)) (UniProt Q2G140); assay: Inhibition of MepA in Staphylococcus aureus SA-K2886 assessed as synergistic potentiation of EtBr-induced antimicrobial activity by measuring […] at 1.56 ug/ml by microdilution method based Checkerboard assay (reference value: 25 ug/ml)
# T2 sequence (whole entry): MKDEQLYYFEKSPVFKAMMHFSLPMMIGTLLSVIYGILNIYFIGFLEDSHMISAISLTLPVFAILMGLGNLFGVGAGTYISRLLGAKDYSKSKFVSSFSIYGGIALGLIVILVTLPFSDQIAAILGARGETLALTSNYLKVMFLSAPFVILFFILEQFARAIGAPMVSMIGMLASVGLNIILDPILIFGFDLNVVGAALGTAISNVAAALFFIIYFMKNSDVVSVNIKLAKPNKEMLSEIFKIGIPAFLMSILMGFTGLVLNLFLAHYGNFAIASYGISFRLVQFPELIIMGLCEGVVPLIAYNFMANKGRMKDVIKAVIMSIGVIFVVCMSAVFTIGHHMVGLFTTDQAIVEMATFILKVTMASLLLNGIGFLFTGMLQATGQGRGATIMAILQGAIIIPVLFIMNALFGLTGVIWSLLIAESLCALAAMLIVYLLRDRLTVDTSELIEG
# Outline: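 Checkerboard combination of EtBr with compound, using broth microdilution MICs. SA-K2886 (norA-deleted, pALC2073-mepA) and SA-K2885 (norA-deleted, empty pALC2073) were run with 0.05 µg/mL tetracycline in all experiments to induce the xyl/tetO promoter.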
# [3] = Drug metabolism in mouse liver microsomes assessed as oxidation at open piperidine ring or at hydroxylate at 50 uM in presence of NADPH regenerating system incubated for 120 mins by UPLC/MS analysis; type: ADME, microsome; conditions: 2 h
# Outline: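 1 mg/mL mouse liver microsomes in 0.1 M Tris-HCl pH 7.4 with test compound at 50 µM, DMSO up to ~3%. Preincubated 5 min at 37 °C, then started with NADPH regeneration system. Stopped at 120 min with cold methanol and centrifuged. Supernatant analysed by UPLC/MS (ESI, tandem quadrupole).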
smiles,measurement,setting,value
CCCOc1ccc(-c2cc(OCCN3CCCCC3)c3cc(OC)ccc3n2)cc1,fold change (FC),[1],8
same,MIC,[2],< 1.56 µg/mL
same,Drug metabolism,[3],Metabolite_Detected
